Assay [1] deals with Radical scavenging activity. Kind of assay: Antioxidant activity assessed as DPPH radical scavenging activity after 30 mins by spectrophotometry. In kind it is functional.
Assay [2] relates to PC-12. The assay is described as follows: Antioxidant activity against H2O2-induced impairment in rat PC12 cells at 0.16 to 100 uM after 3 hrs by MTT assay. In kind it is functional, cell-based. In outline: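 PC12 cells in RPMI 1640 with 5% fetal calf serum, 10% horse serum, penicillin/streptomycin and 20 mM L-glutamine. Seeded at 1 × 10^6/mL, 24 h at 37 °C, 5% CO2. Then exposed to H2O2 (200 µM final) together with compound (0.16–100 µM final) for 3 h. PBS rinse, MTT 0.4 mg/mL for 4 h at 37 °C, DMSO solubilization, OD 570 nm. Viability %, n = 6, mean ± SD.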
On the technique in general: Tetrazolium assays rely on reduction of a dye to a coloured formazan, in cell work by metabolically active cells.

The source made the active and inactive calls. The rule behind the calls is not given here.

The values below come from ChEMBL document CHEMBL1151851, “Antioxidant Lignans from the Fruits of Broussonetia papyrifera” (J Nat Prod, 2009).

Turning to `COC(c1ccc(O)cc1)[C@H]1CO[C@@H](c2ccc(O)cc2)[C@@H]1CO` (relative stereo) [CHUSHIZISIN G], the IC50 in assay [1] came out at 281 µM.
On to `COc1cc([C@H]2OC[C@H]3[C@@H]2CO[C@@H]3c2ccc(O)cc2)cc2c1O[C@H](c1ccc(O)cc1)[C@H]2CO` (relative stereo), for which the outcome in assay [2] was Active.
Turning to `COc1cc(CCCO)ccc1O[C@H](CO)[C@@H](O)c1ccc(O)cc1` (relative stereo) [CHUSHIZISINS D], the IC50 in assay [1] is 274 µM.
With `COc1cc(C(=O)CCO)cc2c1O[C@H](c1ccc(O)cc1)[C@H]2CO` (relative stereo), the outcome in assay [2] was Active.
Still for that read-out and setting: with `COc1cc(CCCO)cc2c1O[C@H](c1ccc(O)cc1)[C@H]2CO` the entry was “Active”; with `COc1cc(C(=O)[C@@H]2CO[C@H](c3ccc(O)cc3)[C@H]2CO)ccc1O[C@H](CO)[C@@H](O)c1ccc(O)cc1` (relative stereo), “Active”.
For `COc1cc([C@H](O)[C@@H](CO)Oc2ccc(/C=C/CO)cc2OC)ccc1O` (relative stereo), the outcome in assay [2] was Active. Moreover, the IC50 in assay [1] is 60.9 µM.
As to `COc1cc(/C=C/CO)ccc1O[C@H](CO)[C@@H](O)c1ccc(O)cc1` (relative stereo) [CHUSHIZISINS B], in assay [1], the IC50 amounted to 156 µM.
`COc1cc(/C=C/CO)ccc1O[C@H](CO)[C@H](O)c1ccc(O)cc1` (relative stereo) [CHUSHIZISINS A]: the result in assay [2] was Active. Besides, the IC50 in assay [1] stood at 237 µM.

The term IC50 denotes the concentration at which inhibition is half-maximal.
